Source: publication PMC11293336 (Cell Reports Medicine, 2024)

Tests used:
[1] = system: recurrent high-grade gliomas; conditions: IV; cited from earlier work
[2] = system: recurrent high-grade glioma; test: Tumor response and survival, GATOR trial; assay type: in vivo, human; conditions: oral, 19 participants
Method in brief: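 Oral dosing 1,200–6,000 mg/day, days 1–5 every 28 days, in recurrent grade III–IV glioma. OS ran from registration to death from any cause, censored at last known alive. PFS ran from registration to progression, censored if still on treatment or at last progression-free date. Medians by Kaplan–Meier; confidence intervals by Brookmeyer-Crowley method.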

[3] = Plasma pharmacokinetics of oral terameprocol, GATOR trial; assay type: in vivo, human; conditions: for AUC(0-inf): AUCINF
[4] = system: advanced refractory solid tumors; conditions: intravenous; cited from earlier work
[5] = system: advanced acute myeloid leukemia or myelodysplastic syndrome; conditions: intravenous; cited from earlier work
[6] = system: refractory head and neck cancer; conditions: intratumoral, three weekly doses at 10–15 mg/cm; cited from earlier work
[7] = IV 1,700 mg/day (MTD), 5 days/month; cited from earlier work
[8] = system: patients with recurrent high-grade gliomas; conditions: IV; cited from earlier work
[9] = oral 6,000 mg fed, cycle 1 day 4, actual values of 2 patients

Q: Which results are given for `COc1ccc(C[C@@H](C)[C@@H](C)Cc2ccc(OC)c(OC)c2)cc1OC` [terameprocol, meso-tetra-O-methyl nordihydroguaiaretic acid]?
A: objective responses [1]: no objective responses; partial or complete responses [2]: no partial or complete responses; Cmax ([3]; human, plasma, po, 1200 mg, Cmax, oral 1,200 mg fasted, cycle 1 day 1, mean ± SD): 30 ± 10 ng/mL; Cmax ([3]; human, plasma, po, 1200 mg, Cmax, oral 1,200 mg fasted, cycle 1 day 4, mean ± SD): 30 ± 30 ng/mL; half-life ([3]; human, plasma, po, 1200 mg, T1/2, oral 1,200 mg fasted, cycle 1 day 1, 1 patient): 114 min; Cmax ([3]; human, plasma, po, 2400 mg, Cmax, oral 2,400 mg fasted, cycle 1 day 1, mean ± SD): 100 ± 50 ng/mL; Cmax ([3]; human, plasma, po, 2400 mg, Cmax, oral 2,400 mg fasted, cycle 1 day 4, mean ± SD): 100 ± 60 ng/mL; half-life ([3]; human, plasma, po, 2400 mg, T1/2, oral 2,400 mg fasted, cycle 1 day 4, mean ± SD): 1490 ± 372 min; Cmax ([3]; human, plasma, po, 3600 mg, Cmax, oral 3,600 mg fasted, cycle 1 day 1, mean ± SD): 280 ± 190 ng/mL; Cmax ([3]; human, plasma, po, 3600 mg, Cmax, oral 3,600 mg fasted, cycle 1 day 4, mean ± SD): 250 ± 140 ng/mL; half-life ([3]; human, plasma, po, 3600 mg, T1/2, oral 3,600 mg fasted, cycle 1 day 1, mean ± SD): 360 ± 36 min; half-life ([3]; human, plasma, po, 3600 mg, T1/2, oral 3,600 mg fasted, cycle 1 day 4, mean ± SD): 390 ± 48 min; Cmax ([3]; human, plasma, po, 4800 mg, Cmax, oral 4,800 mg fed, cycle 1 day 4, 1 patient): 230 ng/mL; half-life ([3]; human, plasma, po, 4800 mg, T1/2, oral 4,800 mg fed, cycle 1 day 4, 1 patient): 642 min; Tmax ([3]; human, plasma, po, 4800 mg, oral 4,800 mg fed, cycle 1 day 4, 1 patient): 5.9 h; AUC(0-inf) ([3]; human, plasma, po, 6000 mg, oral 6,000 mg fasted, cycle 1 day 1, 1 patient): 1900 ng·h/mL; AUC(0-inf) ([3]; human, plasma, po, 6000 mg, oral 6,000 mg fed, cycle 1 day 1, mean ± SD): 2400 ± 1800 ng·h/mL; Cmax ([3]; human, plasma, po, 6000 mg, Cmax, oral 6,000 mg fasted, cycle 1 day 1, mean ± SD): 200 ± 120 ng/mL; Cmax ([3]; human, plasma, po, 6000 mg, Cmax, oral 6,000 mg fed, cycle 1 day 1, mean ± SD): 330 ± 310 ng/mL; Cmax ([3]; human, plasma, po, 6000 mg, Cmax, oral 6,000 mg fed, cycle 1 day 4, mean ± SD): 600 ± 570 ng/mL; half-life ([3]; human, plasma, po, 6000 mg, T1/2, oral 6,000 mg fasted, cycle 1 day 4, 1 patient): 894 min; half-life ([3]; human, plasma, po, 6000 mg, T1/2, oral 6,000 mg fed, cycle 1 day 1, mean ± SD): 396 ± 132 min; Tmax ([3]; human, plasma, po, 6000 mg, oral 6,000 mg fasted, cycle 1 day 1, median (range; n)): 4 h; Tmax ([3]; human, plasma, po, 6000 mg, oral 6,000 mg fed, cycle 1 day 1, median (range; n)): 4.1 h; Tmax ([3]; human, plasma, po, 6000 mg, oral 6,000 mg fed, cycle 1 day 4, median (range; n)): 8 h; T1/2 ([3]; oral 1,200 mg fasted, cycle 1 day 4, actual values of 2 patients): 3.1 h; AUCINF ([3]; oral 2,400 mg fasted, cycle 1 day 1, actual values of 2 patients): 0.7 μg∗h/mL; T1/2 ([3]; oral 6,000 mg fasted, cycle 1 day 1, actual values of 2 patients): 14.9 h; Cmax ([3]; oral 6,000 mg fasted, cycle 1 day 4, actual values of 2 patients): 150 ng/mL; AUCINF [3, 9]: 4.4 μg∗h/mL; T1/2 [3, 9]: 6.5 h; dose at which DLT was demonstrated [4]: 3,300 mg/day; partial response [4]: 1/29; stable disease [4]: 6/29; stable disease [5]: five; total necrosis of the injection site, patients [6]: 2/3; median AUC [7]: 31.3 μg∗h/mL; myelosuppression [8]: nor did terameprocol cause significant myelosuppression
